Data from ChEMBL document CHEMBL1126604, “Synthesis and antiviral activity of 5-thien-2-yl-2'-deoxyuridine analogues” (1993).
Converted amounts (≈) assume the structure as drawn.

Columns and labels:
Assay type in all cases: functional
Cytomegalovirus [1] = assay: Minimum inhibitory concentration required to reduce cytomegalo virus (CMV (AD-169)) virus-induced cytopathicity by 50%; conditions: Human betaherpesvirus 5
Human alphaherpesvirus 3 [2] = assay: Minimum inhibitory concentration required to reduce Varicella-Zoster virus (VZV (Oka)) virus-induced cytopathicity by 50%
Cytomegalovirus [3] = assay: Minimum inhibitory concentration required to reduce cytomegalo virus (CMV (Davis)) virus-induced cytopathicity by 50%; conditions: Human betaherpesvirus 5
Human alphaherpesvirus 3 [4] = assay: Minimum inhibitory concentration required to reduce TK-VZV (07-1) virus-induced cytopathicity by 50%
Human alphaherpesvirus 1 [5] = assay: Minimum inhibitory concentration required to reduce herpes simplex virus-1 (HSV-1 (McIntyre)) virus-induced cytopathicity by 50%
Human alphaherpesvirus 2 [6] = assay: Minimum inhibitory concentration required to reduce herpes simplex virus-2 (HSV-2 (G)) virus-induced cytopathicity by 50%
Vaccinia virus = assay: Minimum inhibitory concentration required to reduce vaccinia virus (VV) virus-induced cytopathicity by 50%; conditions: Orthopoxvirus vaccinia
Human alphaherpesvirus 1 [7] = assay: Minimum inhibitory concentration required to reduce herpes simplex virus-1 (HSV-1 (KOS)) virus-induced cytopathicity by 50%
[8] = (§1) Minimum inhibitory concentration required to reduce virus-induced cell growth by 50%; conditions: Homo sapiens
Human alphaherpesvirus 2 [9] = assay: Minimum inhibitory concentration required to reduce herpes simplex virus-2 (HSV-2 (Lyons)) virus-induced cytopathicity by 50%
Cell line [10] = assay: Minimum concentration required to cause a microscopically detectable alteration of cell morphology; conditions: Homo sapiens
Summary of the method: (§2)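 Cytotoxicity read as the minimum concentration causing a microscopically detectable alteration of normal cell morphology. Cells were human embryonic skin-muscle (E6SM) or human embryonic lung (HEL), seeded in 96-well plates.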

Human alphaherpesvirus 2 [11] = assay: Minimum inhibitory concentration required to reduce herpes simplex virus-2 (HSV-2 (196)) virus-induced cytopathicity by 50%
[12] = tested on: Vesicular stomatitis virus; assay: Minimum inhibitory concentration required to reduce VSV virus-induced cytopathicity by 50%
Human alphaherpesvirus 1 [13] = assay: Minimum inhibitory concentration required to reduce thymidine kinase deficient-HSV-1 (B2006) virus-induced cytopathicity by 50%
Human alphaherpesvirus 1 [14] = assay: Minimum inhibitory concentration required to reduce thymidine kinase deficient-HSV-1 (VMW 1837) virus-induced cytopathicity by 50%
Human alphaherpesvirus 1 [15] = assay: Minimum inhibitory concentration required to reduce herpes simplex virus-1 (HSV-1 (F)) virus-induced cytopathicity by 50%
Human alphaherpesvirus 3 [16] = assay: Minimum inhibitory concentration required to reduce TK-VZV (YS/R) virus-induced cytopathicity by 50%
Mus musculus [17] = assay: Survival of mice after intraperitoneal infection with HSV-1 (KOS) and oral administration of 100 mg/kg at day 3
Summary of the method: (§3)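 Mice were infected intraperitoneally with HSV-1 (KOS), 10 mice per group. Drug was given by oral gavage once daily for 5 days, starting on the day of infection, at 25, 100 or 250 mg/kg per day. Vehicle was a 90:10 suspension of Sirupus Simplex and propylene glycol; the placebo group got the same syrup. Surviving mice were counted over 20 days.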

Mus musculus [18] = assay: Survival of mice after intraperitoneal infection with HSV-1 (KOS) and oral administration of 25 mg/kg at day 6; summary of the method: as §3
Mus musculus [19] = assay: Survival of mice after intraperitoneal infection with HSV-1 (KOS) and oral administration of 25 mg/kg at day 12; summary of the method: as §3
Mus musculus [20] = assay: Survival of mice after intraperitoneal infection with HSV-1 (KOS) and oral administration of 25 mg/kg at day 0; summary of the method: as §3
Mus musculus [21] = assay: Survival of mice after intraperitoneal infection with HSV-1 (KOS) and oral administration of 25 mg/kg at day 9; summary of the method: as §3
Mus musculus [22] = assay: Survival of mice after intraperitoneal infection with HSV-1 (KOS) and oral administration of 250 mg/kg at day 9; summary of the method: as §3
Mus musculus [23] = assay: Survival of mice after intraperitoneal infection with HSV-1 (KOS) and oral administration of 100 mg/kg at day 0; summary of the method: as §3
Mus musculus [24] = assay: Survival of mice after intraperitoneal infection with HSV-1 (KOS) and oral administration of 250 mg/kg at day 12; summary of the method: as §3
Mus musculus [25] = assay: Survival of mice after intraperitoneal infection with HSV-1 (KOS) and oral administration of 100 mg/kg at day 12; summary of the method: as §3
Mus musculus [26] = assay: Survival of mice after intraperitoneal infection with HSV-1 (KOS) and oral administration of 25 mg/kg at day 3; summary of the method: as §3
Mus musculus [27] = assay: Survival of mice after intraperitoneal infection with HSV-1 (KOS) and oral administration of 250 mg/kg at day 0; summary of the method: as §3
Mus musculus [28] = assay: Survival of mice after intraperitoneal infection with HSV-1 (KOS) and oral administration of 250 mg/kg at day 20; summary of the method: as §3
Mus musculus [29] = assay: Survival of mice after intraperitoneal infection with HSV-1 (KOS) and oral administration of 100 mg/kg at day 20; summary of the method: as §3
Mus musculus [30] = assay: Survival of mice after intraperitoneal infection with HSV-1 (KOS) and oral administration of 100 mg/kg at day 6; summary of the method: as §3
Mus musculus [31] = assay: Survival of mice after intraperitoneal infection with HSV-1 (KOS) and oral administration of 25 mg/kg at day 20; summary of the method: as §3
Mus musculus [32] = assay: Survival of mice after intraperitoneal infection with HSV-1 (KOS) and oral administration of 250 mg/kg at day 3; summary of the method: as §3
Mus musculus [33] = assay: Survival of mice after intraperitoneal infection with HSV-1 (KOS) and oral administration of 250 mg/kg at day 6; summary of the method: as §3
Mus musculus [34] = assay: Survival of mice after intraperitoneal infection with HSV-1 (KOS) and oral administration of 100 mg/kg at day 9; summary of the method: as §3
Cell line [35] = assay: as §1; conditions: Homo sapiens
Summary of the method: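 Cytotoxicity was measured as inhibition of cell growth in E6SM or HEL cells seeded in 96-well plates.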

Cell line [36] = assay: Minimum concentration required to cause a microscopically detectable alteration of human cells morphology; summary of the method: as §2

Row | Structure (SMILES) | MIC (Cytomegalovirus [1]) [µg/mL] | MIC (Human alphaherpesvirus 3 [2]) [µg/mL] | MIC (Cytomegalovirus [3]) [µg/mL] | MIC (Human alphaherpesvirus 3 [4]) [µg/mL] | MIC (Human alphaherpesvirus 1 [5]) [µg/mL] | MIC (Human alphaherpesvirus 2 [6]) [µg/mL] | MIC (Vaccinia virus) [µg/mL] | MIC (Human alphaherpesvirus 1 [7]) [µg/mL] | MIC [8] [µg/mL] | MIC (Human alphaherpesvirus 2 [9]) [µg/mL] | MIC (Cell line [10]) [µg/mL] | MIC (Human alphaherpesvirus 2 [11]) [µg/mL] | MIC [12] [µg/mL] | MIC (Human alphaherpesvirus 1 [13]) [µg/mL] | MIC (Human alphaherpesvirus 1 [14]) [µg/mL] | MIC (Human alphaherpesvirus 1 [15]) [µg/mL] | MIC (Human alphaherpesvirus 3 [16]) [µg/mL] | other results
1 | O=c1[nH]c(=O)n([C@H]2C[C@H](O)[C@@H](CO)O2)cc1-c1ccsc1 | > 40 | 1.5 (≈ 4.83 µM) | > 40 | 35 (≈ 113 µM) | 0.04 (≈ 0.129 µM) | 70 (≈ 226 µM) | > 40 | 0.3 (≈ 0.967 µM) | > 50 | 70 (≈ 226 µM) | > 100 | 100 (≈ 322 µM) | > 100 | 150 (≈ 483 µM) | > 100 | 0.6 (≈ 1.93 µM) | 20 (≈ 64.4 µM) | 
2 | O=c1[nH]c(=O)n([C@H]2C[C@H](O)[C@@H](CO)O2)cc1-c1ccc(I)s1 | > 40 | 0.07 (≈ 0.16 µM) | > 40 | 10 (≈ 22.9 µM) |  | > 40 | > 40 | 0.04 (≈ 0.0917 µM) | > 50 |  | 100 (≈ 229 µM) |  | > 40 | > 40 | > 40 |  | 40 (≈ 91.7 µM) | 
3 | O=c1[nH]c(=O)n(C2O[C@H](CO)[C@@H](O)[C@@H]2O)cc1-c1ccc(Cl)s1 (some centres not stated) | 30 (≈ 83.2 µM) | 0.08 (≈ 0.222 µM) | 70 (≈ 194 µM) | 60 (≈ 166 µM) | 0.015 (≈ 0.0416 µM) | 300 (≈ 832 µM) | > 150 | 0.15 (≈ 0.416 µM) | > 50 | 150 (≈ 416 µM) | > 400 | 150 (≈ 416 µM) | > 400 | > 400 | > 400 | 0.05 (≈ 0.139 µM) | 37 (≈ 103 µM) | 
4 | C[Si](C)(C)C#Cc1ccc(-c2cn([C@H]3C[C@H](O)[C@@H](CO)O3)c(=O)[nH]c2=O)s1 | > 10 | 0.2 (≈ 0.492 µM) | > 10 | 21 (≈ 51.7 µM) |  | > 40 | > 40 | 0.07 (≈ 0.172 µM) | 10 (≈ 24.6 µM) |  | 100 (≈ 246 µM) |  | > 40 | > 40 | > 40 |  | 20 (≈ 49.2 µM) | 
5 | O=c1[nH]c(=O)n([C@H]2C[C@H](O)[C@@H](CO)O2)cc1/C=C/Br [BRIVUDINE] |  | 0.004 (≈ 0.012 µM) |  | > 40 | 0.01 (≈ 0.03 µM) | 70 (≈ 210 µM) | 0.2 (≈ 0.6 µM) | 0.01 (≈ 0.03 µM) | > 50 | 70 (≈ 210 µM) | > 400 | > 400 | > 200 | > 200 | 10 (≈ 30 µM) | 0.02 (≈ 0.06 µM) | > 40 | No. of mice (Mus musculus [17]): 9; No. of mice (Mus musculus [18]): 10; No. of mice (Mus musculus [19]): 3; No. of mice (Mus musculus [20]): 10; No. of mice (Mus musculus [21]): 4; No. of mice (Mus musculus [22]): 10; No. of mice (Mus musculus [23]): 10; No. of mice (Mus musculus [24]): 10; No. of mice (Mus musculus [25]): 8; No. of mice (Mus musculus [26]): 10; No. of mice (Mus musculus [27]): 10; No. of mice (Mus musculus [28]): 9; No. of mice (Mus musculus [29]): 7; No. of mice (Mus musculus [30]): 9; No. of mice (Mus musculus [31]): 3; No. of mice (Mus musculus [32]): 10; No. of mice (Mus musculus [33]): 10; No. of mice (Mus musculus [34]): 8
6 | O=c1[nH]c(=O)n([C@H]2C[C@H](O)[C@@H](CO)O2)cc1-c1ccno1 |  | 0.48 (≈ 1.63 µM) |  |  | 2 (≈ 6.77 µM) | 300 (≈ 1020 µM) | > 400 | 20 (≈ 67.7 µM) |  | > 400 |  | 300 (≈ 1020 µM) | > 400 | 300 (≈ 1020 µM) | > 400 | 20 (≈ 67.7 µM) | 10 (≈ 33.9 µM) | MIC (Cell line [35]): > 50 µg/mL; MIC (Cell line [36]): 20 µg/mL (≈ 67.7 µM)
